ChEMBL document CHEMBL5696442, “Discovery of type II inhibitors of TGFβ-activated kinase 1 (TAK1) and mitogen-activated protein kinase kinase kinase kinase 2 (MAP4K2)” (J Med Chem, 2015)

Key:
[1] = biological target: Serine/threonine-protein kinase SMG1 (Homo sapiens) (UniProt Q96Q15); experiment: Inhibition of SMG1 ATP labeling site harbouring SYPYLFKGLEDLHLDER in human A-375 cells at 0.5 uM by KiNativ Profiling analysis relative to control; assay type: cell-based
Summary of the method: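 Live A375 melanoma cells treated with compound at 5 or 0.5 μM, then lysed. Lysate kinases were labeled with a lysine-reactive ATP or ADP-biotin probe. Inhibition was read as protection of labeling sites from the probe.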

[2] = biological target: T1, Serine/threonine-protein kinase LATS2 (Homo sapiens) (UniProt Q9NRM7); experiment: Inhibition of LATS2 Lys2 labeling site in human A-375 cells at 0.5 uM by KiNativ Profiling analysis relative to control; assay type: cell-based
T1 sequence (whole entry): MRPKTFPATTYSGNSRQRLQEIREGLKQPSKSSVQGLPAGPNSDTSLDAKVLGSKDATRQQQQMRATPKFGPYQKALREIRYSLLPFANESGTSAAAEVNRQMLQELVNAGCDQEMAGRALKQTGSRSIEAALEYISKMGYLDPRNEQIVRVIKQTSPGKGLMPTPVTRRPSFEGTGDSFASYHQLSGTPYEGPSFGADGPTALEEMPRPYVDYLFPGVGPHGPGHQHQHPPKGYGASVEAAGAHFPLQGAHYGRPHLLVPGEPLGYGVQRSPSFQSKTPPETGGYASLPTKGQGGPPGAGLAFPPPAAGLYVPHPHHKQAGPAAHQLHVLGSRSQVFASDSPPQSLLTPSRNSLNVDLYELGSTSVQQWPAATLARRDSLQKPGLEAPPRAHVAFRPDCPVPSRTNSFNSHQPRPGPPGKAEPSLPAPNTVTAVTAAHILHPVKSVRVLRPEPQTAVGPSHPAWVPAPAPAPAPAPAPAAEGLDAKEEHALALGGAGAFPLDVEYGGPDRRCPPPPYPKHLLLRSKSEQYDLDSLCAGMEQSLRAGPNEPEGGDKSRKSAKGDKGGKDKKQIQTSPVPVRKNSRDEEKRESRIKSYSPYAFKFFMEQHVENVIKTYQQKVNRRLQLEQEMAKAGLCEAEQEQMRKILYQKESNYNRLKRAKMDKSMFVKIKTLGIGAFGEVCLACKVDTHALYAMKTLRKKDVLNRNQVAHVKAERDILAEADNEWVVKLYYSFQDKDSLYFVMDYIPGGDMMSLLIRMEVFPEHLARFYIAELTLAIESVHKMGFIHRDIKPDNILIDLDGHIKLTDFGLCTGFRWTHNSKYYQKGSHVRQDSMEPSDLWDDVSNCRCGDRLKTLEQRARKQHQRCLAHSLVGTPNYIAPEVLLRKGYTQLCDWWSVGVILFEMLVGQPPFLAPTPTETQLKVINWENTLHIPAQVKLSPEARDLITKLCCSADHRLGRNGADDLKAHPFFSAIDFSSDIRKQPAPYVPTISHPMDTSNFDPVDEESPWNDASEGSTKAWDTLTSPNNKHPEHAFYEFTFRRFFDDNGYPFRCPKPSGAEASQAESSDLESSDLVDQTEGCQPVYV

[3] = biological target: Wee1-like protein kinase (Homo sapiens) (UniProt P30291); experiment: Inhibition of Wee1 Lys2 labeling site in human A-375 cells at 0.5 uM by KiNativ Profiling analysis relative to control; assay type: cell-based
[4] = biological target: Calcium/calmodulin-dependent protein kinase type II subunit gamma (Homo sapiens) (UniProt Q13555); experiment: Inhibition of CaMK2g Lys1 labeling site harbouring KTSTQEYAAKIINTKK in human A-375 cells at 0.05 uM by KiNativ Profiling analysis relative to control; assay type: cell-based
[5] = biological target: Epidermal growth factor receptor (Homo sapiens) (UniProt P00533); experiment: Inhibition of EGFR ACT labeling site harbouring LLGAEEKEYHAEGGKVPIK in human A-375 cells at 0.05 uM by KiNativ Profiling analysis relative to control; assay type: cell-based
[6] = biological target: Mitogen-activated protein kinase kinase kinase 20 (Homo sapiens, UniProt Q9NYL2); experiment: Inhibition of ZAK (unknown origin) Lys1 labeling site by KiNativ Profiling analysis
[7] = biological target: Cyclin-dependent kinase 17 (Homo sapiens) (UniProt Q00537); experiment: Inhibition of PCTAIRE2 Lys1 labeling site harbouring SKLTENLVALKEIR in human A-375 cells at 5 uM by KiNativ Profiling analysis relative to control; assay type: cell-based
[8] = biological target: T2, Aurora kinase C (Homo sapiens) (UniProt Q9UQB9); experiment: Inhibition of AurC ATP Loop labeling site in human A-375 cells at 5 uM by KiNativ Profiling analysis relative to control; assay type: cell-based
T2 sequence (whole entry): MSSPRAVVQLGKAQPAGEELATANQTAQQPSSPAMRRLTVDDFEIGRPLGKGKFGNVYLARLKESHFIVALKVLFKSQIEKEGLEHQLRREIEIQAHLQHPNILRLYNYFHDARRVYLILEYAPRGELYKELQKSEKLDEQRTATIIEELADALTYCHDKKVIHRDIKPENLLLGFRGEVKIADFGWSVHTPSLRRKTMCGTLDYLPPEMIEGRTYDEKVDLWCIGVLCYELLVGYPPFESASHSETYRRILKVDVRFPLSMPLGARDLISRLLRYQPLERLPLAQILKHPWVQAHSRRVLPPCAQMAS
Summary of the method: (§1)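 Live A375 melanoma cells were treated with compound at 5 or 0.5 μM, then lysed. The lysates were labeled with a lysine-reactive ATP or ADP-biotin probe. Kinase protection from probe labeling was measured by KiNativ.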

[9] = biological target: T3, Acylglycerol kinase, mitochondrial (Homo sapiens) (UniProt Q53H12); experiment: Inhibition of AGK ATP labeling site in human A-375 cells at 0.5 uM by KiNativ Profiling analysis relative to control; assay type: cell-based; summary of the method: as §1
T3 sequence (whole entry): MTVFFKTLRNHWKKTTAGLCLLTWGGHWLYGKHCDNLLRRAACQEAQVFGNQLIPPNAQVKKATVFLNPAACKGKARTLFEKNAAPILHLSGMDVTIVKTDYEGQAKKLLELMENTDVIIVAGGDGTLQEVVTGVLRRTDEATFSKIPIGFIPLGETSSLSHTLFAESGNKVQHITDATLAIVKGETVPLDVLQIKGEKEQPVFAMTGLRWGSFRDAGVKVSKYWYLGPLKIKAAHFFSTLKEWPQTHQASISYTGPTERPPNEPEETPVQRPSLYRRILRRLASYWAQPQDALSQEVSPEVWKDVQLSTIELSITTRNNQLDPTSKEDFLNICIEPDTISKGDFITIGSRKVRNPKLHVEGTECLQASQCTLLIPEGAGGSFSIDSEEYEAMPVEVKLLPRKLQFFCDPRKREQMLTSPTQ

Chain of Cyclin-dependent kinase 17 (Homo sapiens) (Q00537 whole entry, looked up): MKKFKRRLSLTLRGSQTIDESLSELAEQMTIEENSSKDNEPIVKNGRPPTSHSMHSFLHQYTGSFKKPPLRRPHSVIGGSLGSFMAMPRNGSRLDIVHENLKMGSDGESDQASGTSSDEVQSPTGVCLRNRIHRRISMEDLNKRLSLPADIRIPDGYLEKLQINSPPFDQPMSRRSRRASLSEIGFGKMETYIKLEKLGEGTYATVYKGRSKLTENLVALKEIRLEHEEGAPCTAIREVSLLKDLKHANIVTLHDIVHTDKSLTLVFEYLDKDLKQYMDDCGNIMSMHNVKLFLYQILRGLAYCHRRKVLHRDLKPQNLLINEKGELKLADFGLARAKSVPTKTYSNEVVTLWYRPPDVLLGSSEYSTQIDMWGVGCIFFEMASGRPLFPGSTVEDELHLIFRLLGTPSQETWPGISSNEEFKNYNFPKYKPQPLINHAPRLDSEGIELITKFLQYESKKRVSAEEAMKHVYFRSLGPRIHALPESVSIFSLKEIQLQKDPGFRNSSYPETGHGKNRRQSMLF
Chain of Wee1-like protein kinase (Homo sapiens) (P30291 whole entry, looked up): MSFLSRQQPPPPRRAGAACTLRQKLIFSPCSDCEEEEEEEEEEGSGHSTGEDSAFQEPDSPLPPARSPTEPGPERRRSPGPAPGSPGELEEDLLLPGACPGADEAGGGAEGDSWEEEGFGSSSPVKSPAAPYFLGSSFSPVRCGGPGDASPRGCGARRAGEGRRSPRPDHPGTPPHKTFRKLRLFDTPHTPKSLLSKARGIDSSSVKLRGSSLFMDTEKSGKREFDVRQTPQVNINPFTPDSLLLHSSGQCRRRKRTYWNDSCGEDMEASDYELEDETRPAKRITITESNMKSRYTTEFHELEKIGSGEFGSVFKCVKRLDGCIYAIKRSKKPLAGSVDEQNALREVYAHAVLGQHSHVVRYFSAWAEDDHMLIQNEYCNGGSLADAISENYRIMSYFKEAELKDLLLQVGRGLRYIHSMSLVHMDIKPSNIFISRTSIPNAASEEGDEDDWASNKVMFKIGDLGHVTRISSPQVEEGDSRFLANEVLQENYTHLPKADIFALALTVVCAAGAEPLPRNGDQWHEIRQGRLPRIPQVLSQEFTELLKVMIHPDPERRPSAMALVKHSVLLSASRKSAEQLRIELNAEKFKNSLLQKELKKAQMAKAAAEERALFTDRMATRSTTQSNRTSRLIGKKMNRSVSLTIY
Chain of Calcium/calmodulin-dependent protein kinase type II subunit gamma (Homo sapiens) (Q13555 whole entry): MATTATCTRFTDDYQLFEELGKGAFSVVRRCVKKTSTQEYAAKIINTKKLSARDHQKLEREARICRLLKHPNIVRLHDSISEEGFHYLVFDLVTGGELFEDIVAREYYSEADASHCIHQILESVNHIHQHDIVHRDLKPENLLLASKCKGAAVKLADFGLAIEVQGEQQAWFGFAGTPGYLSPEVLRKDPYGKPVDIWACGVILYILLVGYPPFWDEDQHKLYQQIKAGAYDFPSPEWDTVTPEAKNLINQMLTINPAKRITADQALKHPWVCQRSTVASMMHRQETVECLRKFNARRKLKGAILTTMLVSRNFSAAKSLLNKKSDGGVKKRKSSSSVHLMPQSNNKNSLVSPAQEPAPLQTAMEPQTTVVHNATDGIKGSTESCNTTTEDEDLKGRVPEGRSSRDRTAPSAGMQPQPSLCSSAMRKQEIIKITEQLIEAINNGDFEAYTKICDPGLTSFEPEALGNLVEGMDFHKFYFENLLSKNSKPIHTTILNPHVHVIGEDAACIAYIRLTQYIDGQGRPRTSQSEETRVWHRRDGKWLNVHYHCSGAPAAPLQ
Chain of Epidermal growth factor receptor (Homo sapiens) (P00533 whole entry): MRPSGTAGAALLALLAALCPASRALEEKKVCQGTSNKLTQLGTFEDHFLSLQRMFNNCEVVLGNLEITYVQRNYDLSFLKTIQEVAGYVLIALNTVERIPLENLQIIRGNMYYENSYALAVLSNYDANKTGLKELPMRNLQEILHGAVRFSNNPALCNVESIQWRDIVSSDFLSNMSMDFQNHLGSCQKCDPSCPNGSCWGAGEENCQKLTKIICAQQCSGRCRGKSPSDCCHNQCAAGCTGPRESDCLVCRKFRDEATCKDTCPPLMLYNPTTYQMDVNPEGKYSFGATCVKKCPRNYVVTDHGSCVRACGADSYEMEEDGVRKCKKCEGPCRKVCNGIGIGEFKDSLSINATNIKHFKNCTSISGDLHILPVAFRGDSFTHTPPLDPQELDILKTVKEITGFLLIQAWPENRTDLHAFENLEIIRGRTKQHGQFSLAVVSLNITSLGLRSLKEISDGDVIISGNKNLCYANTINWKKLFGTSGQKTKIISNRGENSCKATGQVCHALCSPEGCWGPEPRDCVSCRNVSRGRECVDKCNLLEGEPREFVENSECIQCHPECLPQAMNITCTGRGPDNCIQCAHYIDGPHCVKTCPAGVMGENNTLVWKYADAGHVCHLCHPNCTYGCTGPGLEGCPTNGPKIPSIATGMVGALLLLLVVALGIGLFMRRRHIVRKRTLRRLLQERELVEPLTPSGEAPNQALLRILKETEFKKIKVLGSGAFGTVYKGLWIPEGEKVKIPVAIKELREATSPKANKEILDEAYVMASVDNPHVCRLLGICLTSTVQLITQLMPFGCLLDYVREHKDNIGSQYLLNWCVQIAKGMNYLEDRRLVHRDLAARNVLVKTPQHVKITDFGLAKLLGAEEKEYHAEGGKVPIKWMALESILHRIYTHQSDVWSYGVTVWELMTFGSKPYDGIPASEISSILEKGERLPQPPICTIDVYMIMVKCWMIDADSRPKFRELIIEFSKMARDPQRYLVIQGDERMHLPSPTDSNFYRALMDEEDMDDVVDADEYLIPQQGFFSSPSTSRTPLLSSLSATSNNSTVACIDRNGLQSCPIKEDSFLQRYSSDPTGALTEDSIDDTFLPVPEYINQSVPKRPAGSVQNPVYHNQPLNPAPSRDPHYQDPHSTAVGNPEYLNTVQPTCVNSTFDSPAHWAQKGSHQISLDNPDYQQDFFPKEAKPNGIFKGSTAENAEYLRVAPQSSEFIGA
Chain of Mitogen-activated protein kinase kinase kinase 20 (Q9NYL2 whole entry): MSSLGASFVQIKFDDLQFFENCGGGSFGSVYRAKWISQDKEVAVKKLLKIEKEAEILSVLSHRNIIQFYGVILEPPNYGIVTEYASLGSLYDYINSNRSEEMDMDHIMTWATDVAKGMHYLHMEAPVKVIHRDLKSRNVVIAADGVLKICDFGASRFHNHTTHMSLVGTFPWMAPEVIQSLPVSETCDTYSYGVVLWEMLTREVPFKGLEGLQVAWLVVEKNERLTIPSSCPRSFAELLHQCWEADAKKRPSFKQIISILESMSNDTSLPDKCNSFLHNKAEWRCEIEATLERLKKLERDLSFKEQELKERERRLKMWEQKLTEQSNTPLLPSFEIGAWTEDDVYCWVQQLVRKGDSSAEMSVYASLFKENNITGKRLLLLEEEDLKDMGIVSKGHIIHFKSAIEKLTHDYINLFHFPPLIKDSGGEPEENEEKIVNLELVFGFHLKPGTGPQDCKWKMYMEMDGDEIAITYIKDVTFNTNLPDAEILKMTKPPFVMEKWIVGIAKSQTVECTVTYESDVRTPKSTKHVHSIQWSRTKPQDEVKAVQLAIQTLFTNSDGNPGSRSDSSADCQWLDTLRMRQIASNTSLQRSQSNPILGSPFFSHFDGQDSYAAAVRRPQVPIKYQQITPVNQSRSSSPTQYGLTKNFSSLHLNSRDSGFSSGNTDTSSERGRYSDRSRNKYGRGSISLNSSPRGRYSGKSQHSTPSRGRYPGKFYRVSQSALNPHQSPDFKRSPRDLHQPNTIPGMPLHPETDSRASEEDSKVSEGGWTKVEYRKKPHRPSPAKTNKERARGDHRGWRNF

SMILES	inhibition [1] [%]	inhibition [2] [%]	inhibition [3] [%]	inhibition [4] [%]	inhibition [5] [%]	IC50 [6] [µM]	inhibition [7] [%]	inhibition [8] [%]	inhibition [9] [%]
CCN1CCN(Cc2ccc(NC(=O)c3ccc(C)c(/C=C/c4cnc5[nH]ccc5c4OC)c3)cc2C(F)(F)F)CC1	33.7	6.4	8	14.5	-6.7	0.469	24.3	48.5	7
CCN1CCN(Cc2ccc(NC(=O)c3ccc(C)c(Oc4ccnc5[nH]ccc45)c3)cc2C(F)(F)F)CC1	3	12.6	13.6	16.6	17.5	0.698	73.3	31.4	-0.1
